Results on 25 compounds are retold here after article PMC8530978 (Bioorganic chemistry, 2021).

The subject of assay [1] is NCI sixty human tumor cell line panel. The assay can be described thus: NCI sixty human tumor cell line panel, single dose 10 μM. Format: cell-based. Particulars: for Mean % growth at 10 μM: mean growth percent over NCI 60 panel, single dose 10 μM; for activity at 10 µM: read-out: Mean % growth at 10 μM; for growth inhibition activity (in words): NCI 60 single dose 10 μM.

The test system of assay [2] is HeLaM cells. Put plainly: Flow cytometry cell cycle analysis. Format: cell-based. Particulars: 72 hr post treatment (DMSO 14%). A digest of the protocol: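 5 × 10^5 HeLaM cells plated, treated next day with test compound or DMSO for 24, 48 or 72 h. All cells (floating and attached) collected and fixed in 70% ethanol (final). […] 10 μg/ml, 30 min, 37 °C, then propidium iodide in PBS + 2% FBS. SubG1 gated; subG1 excluded before modeling live-cell cycle distribution.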
(Flow cytometry measures light scatter and fluorescence of single cells or particles in a stream.)

The subject of assay [3] is mitotic spindle of HeLaM cells. Format: cell-based. As to conditions: compound 10 μM + MG132 + ZM447439 (DMSO+MG132+ZM447439 3%).
For assay [4], the target named is T1, HDAC8 (Homo sapiens, UniProt Q9BY41).
T1 sequence (Q9BY41 1-377): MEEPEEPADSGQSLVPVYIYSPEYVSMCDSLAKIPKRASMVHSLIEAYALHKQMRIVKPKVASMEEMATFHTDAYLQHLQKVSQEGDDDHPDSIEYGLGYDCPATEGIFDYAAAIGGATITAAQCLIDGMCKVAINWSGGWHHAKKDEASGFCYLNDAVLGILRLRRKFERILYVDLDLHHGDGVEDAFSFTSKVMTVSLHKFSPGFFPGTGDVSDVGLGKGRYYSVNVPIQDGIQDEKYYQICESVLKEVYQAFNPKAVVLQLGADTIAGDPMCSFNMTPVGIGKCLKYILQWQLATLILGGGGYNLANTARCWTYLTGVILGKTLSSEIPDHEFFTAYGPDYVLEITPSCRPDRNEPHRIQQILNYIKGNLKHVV
The assay can be described thus: HDAC-Glo inhibitor testing with recombinant HDAC8. As to conditions: read-out: HDAC8 activity remaining. Format: biochemical.

Turning to “4-(3-(2-Hydroxyphenyl)-3-oxopropyl)phenyl)-N-(naphthalen-1-yl)acetamide [HPE-33]”, the “Mean % growth at 10 μM” value in assay [1] worked out at 91.98%.

With `O=C(Cc1ccc(C(O)CC(=O)c2ccccc2O)cc1)Nc1ccccc1` (centres unmarked) [HPE-34, 2-(4-(1-Hydroxy-3-(2-hydroxyphenyl)-3-oxopropyl)phenyl)-N-phenylacetamide], in assay [1] (Homo sapiens), the activity at 10 µM was 89.6%.

For `CN(C)c1ccc(NC(=O)Cc2ccc(/C=C/C(=O)c3ccccc3O)cc2)cc1` [HPE-35, (E)-N-(4-(Dimethylamino)phenyl)-2-(4-(3-(2-hydroxyphenyl)-3-oxoprop-1-en-1-yl)phenyl)acetamide], the activity at 10 µM in assay [1] (Homo sapiens) was determined as 85.9%.

For the compound `CN1CCc2c(c3ccccc3n2Cc2ccc(C(=O)NO)cc2)C1` [Tubastatin A, reference compound], the subG1 population entry in assay [2] is listed as “little effect on subG1”. The spindle collapse result in assay [3] is “did not produce the same aberrant spindle”.

With `O=C(Cc1ccc(/C=C/C(=O)c2ncc[nH]2)cc1)Nc1ccccc1` [IPE-1, (E)-2-(4-(3-(1H-Imidazol-2-yl)-3-oxoprop-1-en-1-yl)phenyl)-N-phenylacetamide], the activity at 10 µM in assay [1] (Homo sapiens) is 45.3%. The inhibition at 10 µM in assay [1] (Homo sapiens, read-out: growth inhibition at 10 μM) is over 50%.

As for `O=C(Cc1ccc(CCC(=O)c2ncc[nH]2)cc1)Nc1ccccc1` [IPE-28, 2-(4-(3-(1H-imidazol-2-yl)-3-oxopropyl)phenyl)-N-phenylacetamide], in assay [1] (Homo sapiens), the activity at 10 µM came to 92.8%. In addition, the “growth inhibition activity (in words)” value in assay [1] was “virtually inactive”.

In the case of `O=C(Cc1ccc(/C=C/C(=O)c2ncc[nH]2)cc1)Nc1c(F)c(F)c(F)c(F)c1F` [IPE-13, (E)-2-(-4(3-(1H-imidazol-2-yl)-3-oxoprop-1-en-1-yl)phenyl)-N-(perfluorophenyl)acetamide], the activity at 10 µM in assay [1] (Homo sapiens) came to 91.8%.

Regarding `O=C(Cc1ccc(/C=C/C(=O)c2ccccc2O)cc1)Nc1ccccc1` [HPE-32, (E)-2-(4-(3-(2-Hydroxyphenyl)-3-oxoprop-1-en-1-yl)phenyl)-N-phenylacetamide], the activity at 10 µM in assay [1] (Homo sapiens) is 85.9%.

Take `CCn1ccnc1C(=O)/C=C/c1ccc(CC(=O)Nc2ccc(F)cc2)cc1` [IPE-21, (E)-2-(4-(3-(1-Ethyl-1H-imidazol-2-yl)-3-oxoprop-1-en-1-yl)phenyl)-N-(4-fluorophenyl)acetamide]: the activity at 10 µM in assay [1] (Homo sapiens) worked out at 29.2%.

On to `O=C(Cc1ccc(/C=C/C(=O)c2nccs2)cc1)Nc1ccccc1` [TPE-30, (E)-2-(4-(3-Oxo-3-(thiazol-2-yl)prop-1-en-1-yl)phenyl)-N-phenylacetamide], for which, in assay [1] (Homo sapiens), the activity at 10 µM is 84.3%. The “growth inhibition activity (in words)” value in assay [1] is “inactive”.

On to `O=C(Cc1ccc(/C=C/C(=O)c2ncc[nH]2)cc1)NC1CCCCC1` [IPE-2, (E)-2-(4-(3-(1H-Imidazol-2-yl)-3-oxoprop-1-en-1-yl)phenyl)-N-cyclohexylacetamide], for which, in assay [1] (Homo sapiens), the activity at 10 µM was 70%. Moreover, in assay [1], the “growth inhibition activity (in words)” value was “almost completely inactive”.

Regarding `Cn1ccnc1C(=O)C1CC1c1ccc(CC(=O)Nc2ccc(Br)cc2)cc1` (centres unmarked) [IPE-29, N-(4-bromophenyl)-2-(4-(2-(1-methyl-1H-imidazole-2-carbonyl)cyclopropyl)phenyl)acetamide], the activity at 10 µM in assay [1] (Homo sapiens) was 98.7%. Besides, in assay [1], the “growth inhibition activity (in words)” value was “virtually inactive”. In addition, in assay [4], the remaining activity at 100 µM was 20 to 60%.

Consider `Cn1ccnc1C(=O)/C=C/c1ccc(CC(=O)NC2CCCCC2)cc1` [IPE-15, (E)-N-Cyclohexyl-2-(4-(3-(1-methyl-1H-imidazol-2-yl)-3-oxoprop-1-en-1-yl)phenyl)acetamide], for which the activity at 10 µM in assay [1] (Homo sapiens) amounted to 57.7%.

As for `O=C(Cc1ccc(/C=C/C(=O)c2ncc[nH]2)cc1)Nc1ccc(S(F)(F)(F)(F)F)cc1` [IPE-10, (E)-2-(-4(3-(1H-imidazol-2-yl)-3-oxoprop-1-en-1-yl)phenyl)-N-(4-pentafluorosulfaneyl)acetamide], the “Mean % growth at 10 μM” value in assay [1] is listed as 64.07%.

`Cn1ccnc1C(=O)/C=C/c1ccc(CC(=O)Nc2ccc(C(F)(F)F)cc2)cc1` [IPE-23, (E)-2-(4-(3-(1-methyl-1H-imidazol-2-yl)-3-oxoprop-1-en-1-yl)phenyl)-N-(4-(trifluoromethyl)phenyl)acetamide]: the activity at 10 µM in assay [1] (Homo sapiens) was 13%.

Consider `O=C(Cc1ccc(/C=C/C(=O)c2ncc[nH]2)cc1)Nc1cc(F)c(F)c(F)c1` [IPE-12, (E)-2-(-4(3-(1H-imidazol-2-yl)-3-oxoprop-1-en-1-yl)phenyl)-N-(3,4,5-trifluorophenyl)acetamide], for which, in assay [1] (Homo sapiens), the activity at 10 µM was 51.1%.

In the case of `O=C(Cc1ccc(/C=C/C(=O)c2ncccn2)cc1)Nc1ccccc1` [PPE-31, (E)-2-(4-(3-Oxo-3-(pyrimidin-2-yl)prop-1-en-1-yl)phenyl)-N-phenylacetamide], the activity at 10 µM in assay [1] (Homo sapiens) was 99.1%.

For `COc1ccc(NC(=O)Cc2ccc(/C=C/C(=O)c3ncc[nH]3)cc2)cc1` [IPE-4, (E)-2-(4-(3-(1H-imidazol-2-yl)-3-oxoprop-1-en-1-yl)phenyl)-N-(4-methoxyphenyl)acetamide], the activity at 10 µM in assay [1] (Homo sapiens) stood at 66.8%.

As for `CN(C)c1ccc(NC(=O)Cc2ccc(/C=C/C(=O)c3ncc[nH]3)cc2)cc1` [IPE-5, (E)-2-(4-(3-(1H-imidazol-2-yl)-3-oxoprop-1-en-1-yl)phenyl)-N-(4-(dimethylamino)phenyl)acetamid], the activity at 10 µM in assay [1] (Homo sapiens) was determined as 52.1%.

With `Cn1ccnc1C(=O)/C=C/c1ccc(CC(=O)Nc2ccc(Cl)cc2)cc1` [IPE-17, (E)-N-(4-chlorophenyl)-2-(4-(3-(1-methyl-1H-imidazol-2-yl)-3-oxoprop-1-en-1-yl)phenyl)acetamide], the activity at 10 µM in assay [1] (Homo sapiens) was 19.3%.

In the case of `O=C(Cc1ccc(/C=C/C(=O)c2ncc[nH]2)cc1)Nc1cccc2ccccc12` [IPE-6, (E)-2-(4-(3-(1H-imidazol-2-yl)-3-oxoprop-1-en-1-yl)phenyl)-N-(naphthalen-1-yl)acetamide], the activity at 10 µM in assay [1] (Homo sapiens) came out at 76.3%.

For the compound `O=C(Cc1ccc(/C=C/C(=O)c2ccccc2O)cc1)Nc1cccc2ccccc12` [HPE-36, (E)-2-(4-(3-(2-Hydroxyphenyl)-3-oxoprop-1-en-1-yl)phenyl)-N-(naphthalen-1-yl)acetamide], the activity at 10 µM in assay [1] (Homo sapiens) stood at 96.2%.

For the compound `O=C(Cc1ccc(/C=C/C(=O)c2ncc[nH]2)cc1)Nc1ccc(C(F)(F)F)cc1` [IPE-11, (E)-2-(4-(3-(1H-Imidazole-2-yl)-3-oxoprop-1-en-1-yl)phenyl)-N-(4-(trifluoromethyl)phenyl)acetamide], the activity at 10 µM in assay [1] (Homo sapiens) amounted to 23.5%.

As to `O=C(Cc1ccc(/C=C/C(=O)c2ncc[nH]2)cc1)Nc1cc(C(F)(F)F)cc(C(F)(F)F)c1` [IPE-14, (E)-2-(-4(3-(1H-imidazol-2-yl)-3-oxoprop-1-en-1-yl)phenyl)-N-(bis(3,5-trifluoromethyl)phenyl)acetamide], in assay [1], the “Mean % growth at 10 μM” value is 77.21%.

Consider `O=C(Cc1ccc(/C=C/C(=O)c2nccn2Cc2ccccc2)cc1)Nc1ccc(F)cc1` [IPE-20, (E)-2-(4-(3-(1-Benzyl-1H-imidazol-2-yl)-3-oxoprop-1-en-1-yl)phenyl)-N-(4-fluorophenyl)acetamide], for which the activity at 10 µM in assay [1] (Homo sapiens) was 54.7%.

The term inhibition denotes the change of the read-out against control, counted positive when it falls. The term remaining activity denotes the activity still measured, relative to the control.
